Measured values as given in ChEMBL document CHEMBL1122069, “Double-head haptens. Synthesis of and experimentally induced contact sensitivity to substances containing two unrelated haptens, pyrocatechol and alpha-methylene-gamma-butyrolactone, in the same molecule” (1982).

Columns and labels:
Type in all cases: functional
[1] = species on record: Cavia porcellus; experiment: Results of Open epicutaneous test (OET) in guinea pigs sensitized by mono […] (18) and expressed as No. of sensitive animals out of 8 animals tested
Outline: (§1)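 Guinea pigs sensitized by an injection repeated 4 times on alternate days, followed by 15 days rest before open epicutaneous challenge. Controls received intradermal 1:1 FCA-saline emulsion on alternate days, five injections in all. Irritation thresholds were first set on FCA-injected controls using the elicitation procedure. Read-out was average skin reaction and number of sensitive animals.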

[2] = species on record: Cavia porcellus; experiment: Results of Open epicutaneous test (OET) in guinea pigs sensitized by bi […] (3) and expressed as No. of sensitive animals out of 8 animals tested; outline: as §1
[3] = species on record: Cavia porcellus; experiment: Results of Open epicutaneous test (OET) in guinea pigs sensitized by mono […] (19) and expressed as No. of sensitive animals out of 8 animals tested; outline: as §1
[4] = species on record: Cavia porcellus; experiment: Results of Open epicutaneous test (OET) in guinea pigs sensitized by mixture of mono […] (18) and (19) and expressed as No. of sensitive animals out of 8 animals tested; outline: as §1
[5] = species on record: Cavia porcellus; experiment: Open epicutaneous test (OET) was conducted using 0.72 M compound deposited on a circular shaved flank of guinea pig sensitized by mixture of mono […] (18) and (19); erythema on the test area; outline: as §1
[6] = species on record: Cavia porcellus; experiment: Open epicutaneous test (OET) was conducted using 0.72 M compound deposited on a circular shaved flank of guinea pig sensitized by double […] (3); no reaction; outline: as §1
[7] = species on record: Cavia porcellus; experiment: Open epicutaneous test (OET) was conducted using 0.72 M compound deposited on a circular shaved flank of guinea pig sensitized by mono […] (19); erythema plus swelling going well beyond test area.; outline: as §1
[8] = species on record: Cavia porcellus; experiment: Open epicutaneous test (OET) was conducted using 0.72 M compound deposited on a circular shaved flank of guinea pig sensitized by mono […] (18); no reaction; outline: as §1
[9] = species on record: Cavia porcellus; experiment: Open epicutaneous test (OET) was conducted using 0.72 M compound deposited on a circular shaved flank of guinea pig sensitized by bi […] (3); erythema on the test area; conditions: in the assay text read “0.072 M” for “0.72 M”; outline: as §1
[10] = species on record: Cavia porcellus; experiment: Open epicutaneous test (OET) was conducted using 0.72 M compound deposited on a circular shaved flank of guinea pig sensitized by mono […] (19); no reaction; conditions: in the assay text read “0.072 M” for “0.72 M”; outline: as §1
[11] = species on record: Cavia porcellus; experiment: Open epicutaneous test (OET) was conducted using 0.72 M compound deposited on a circular shaved flank of guinea pig sensitized by mono […] (18); erythema on the test area; outline: as §1

SMILES | No. of sensitive animals [1] | No. of sensitive animals [2] | No. of sensitive animals [3] | No. of sensitive animals [4] | Average skin reaction [5] | Average skin reaction [6] | Average skin reaction [7] | Average skin reaction [8] | Average skin reaction [9] | Average skin reaction [10] | Average skin reaction [11]
C=C1CC(CCCCCCc2cccc(OC)c2OC)OC1=O (centres undefined) | 0 | 0 | 8 | 8 | 1.1 | 0 | 2.6 | 0 | – | – | –
C=C1CC(CCCCCCc2cccc(O)c2O)OC1=O (centres undefined) | 3 | 6 | 1 | 8 | 0.9 | – | – | 0.2 | 0.9 | <0.1 | –
CC1CC(CCCCCCc2cccc(O)c2O)OC1=O (centres undefined) | 7 | 6 | 0 | 8 | 1.1 | – | – | – | 0.8 | 0 | 1.4
